In the library only some 1.6% were active in any assay of this set; here they are far more common.
Scp-1 inhibitor: inhibitors of human Scp-1 phosphatase; Q9GZU7; Recombinant Scp1, phosphopeptide, malachite green phosphate absorbance; inhibition, % at 20 µM; 340,000 compounds, 0.88% hits; AID 493091;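 active = inhibition above about 50% at 20 µM, limit read from the data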;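 also: plate controls were DMSO wells with enzyme for no effect and wells lacking enzyme for full effect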
Target sequence (Q9GZU7 76-261 limits assumed): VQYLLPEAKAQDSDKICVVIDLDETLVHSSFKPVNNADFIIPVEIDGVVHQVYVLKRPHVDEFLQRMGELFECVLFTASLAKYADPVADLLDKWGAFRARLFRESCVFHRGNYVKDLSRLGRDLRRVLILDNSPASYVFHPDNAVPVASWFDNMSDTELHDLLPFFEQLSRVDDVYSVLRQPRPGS
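Test system: SCP-1 phosphatase catalytic domain, residues 76-261 | Compound dosing: One concentration, 20 µM, with 1.0% DMSO | Schedule: 45 min room-temperature reaction, 5 min colour, 30 min stabiliser | Detection: Absorbance at 630 nm | Read-out basis: % inhibition of SCP-1 phosphate liberation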
F508del corr: CFTR F508del correction in bronchial cells | CFBE cells, YFP halide quenching; stimulated with forskolin plus potentiator P3; % fluorescence drop versus neutral controls | 350,000 compounds, 0.36% hits | activity (quench increase), % at 7.58 µM;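 active = mean added fluorescence quench of at least 8% versus neutral control, with both replicates also reaching 8%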;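 also: cells transiently co-express mutant CFTR-F508del with the halide-sensitive YFP; corrector assay measuring rescue of mutant channel to the surface after 24 h compound exposure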
DNMT1 block: inhibitors of human DNMT1 | inhibition (reported as % activation of signal), % at 10 µM | 360,000 compounds, 0.83% hits | AID 588458 | DNMT1 molecular beacon, Hinp1I cleavage, fluorescence | P26358; in the data active = inhibition above about 50%
LMPTP inh: blocks human LMPTP phosphatase. P24666. recombinant LMPTP-A, OMFP fluorogenic substrate, fluorescence intensity. inhibition, % at 20 µM. 360,000 compounds, 0.22% hits;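 active = compounds that cut the enzyme signal by at least half of the control window in the single-dose screen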;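 also: plate controls were DMSO wells with enzyme plus substrate for no effect and substrate without enzyme for full effect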
Target sequence (P24666 whole entry, looked up): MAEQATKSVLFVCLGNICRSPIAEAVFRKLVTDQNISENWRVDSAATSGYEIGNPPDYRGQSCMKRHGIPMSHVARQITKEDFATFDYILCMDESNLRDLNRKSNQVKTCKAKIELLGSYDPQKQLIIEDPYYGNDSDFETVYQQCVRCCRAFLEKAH
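Test system – LMPTP-A enzyme · Amount – LMPTP-A at 0.625 nM final in the reaction · Buffer or medium – Bis-Tris pH 6.0, DTT, detergent · Reagent – OMFP 400 µM · Doses – single 20 µM dose · Schedule – reaction 50 min, room temperature, dark · Detection – fluorescence intensity of OMFP turnover product · Evaluation – percent inhibition versus substrate-only and uninhibited controls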
STEP block: inhibitors of human striatal-enriched phosphatase STEP; P54829; recombinant STEP, OMFP fluorogenic substrate, fluorescence; inhibition, % at 20 µM; 360,000 compounds, 0.25% hits; AID 588621;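 active = inhibition at 20 µM, scaled per plate between control wells, above about 37%, limit read from the data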;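 also: 0% = DMSO with enzyme and substrate and 100% = substrate only without enzyme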
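Test system: STEP tyrosine phosphatase / Reagent: OMFP at 25 µM / Doses: 20 µM, 1% DMSO / Read-out: percent inhibition scaled to no-enzyme and uninhibited-enzyme controls, plate-pattern corrected / Detection: FITC-channel fluorescence of OMFP product / Medium: Bis-Tris buffer pH 6.0, 2.5 mM DTT, 0.005% Tween 20 / Schedule: 20 min at room temperature, dark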
SUMO1 PPI mod: alters human SUMO1 binding to SIM partners | 360,000 compounds, 0.33% hits | inhibition, % at 20 µM | P63165 | AID 602429 | SUMO1 binding to a labelled peptide, TR-FRET, 1 h; in the data active = inhibition above about 37%
Target sequence (P63165 whole entry, looked up): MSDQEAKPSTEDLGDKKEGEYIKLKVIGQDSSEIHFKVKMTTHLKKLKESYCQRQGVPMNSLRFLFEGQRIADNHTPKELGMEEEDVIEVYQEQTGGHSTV
Numbers without * were called inactive; . = no result shown.

SMILES	Scp-1 inhibitor	F508del corr	DNMT1 block	LMPTP inh	STEP block	SUMO1 PPI mod
N#CCC(=O)N/N=C/c1cn(Cc2cccc3ccccc23)c2ccccc12	-34	11*	15	2	1	-1
COc1ccc(CCNC(=O)c2cc3c(=O)n4cccc(C)c4nc3s2)cc1OC	-6	-2	1	1	0	40*
c1coc(-c2cnc3ccccc3n2)c1	.	0	-6	0	-3	-18
C=CCN1C(=O)[C@@]2(O[C@@H](CCn3cc(CCO)nn3)[C@H]([Si](C)(C)c3ccc(OC)cc3)[C@H]2C)c2cc(N3CCOC3=O)ccc21	.	3	.	.	.	.
Cc1nc(-c2ccccc2)sc1-c1nc(-c2ccncc2)ncc1S(=O)(=O)c1ccccc1	12	.	-4	6	0	47*
Nc1c(C(=O)c2ccco2)oc2ccccc12	.	14*	.	.	.	.
O=C(O)/C(=C\c1ccc(Cl)c([N+](=O)[O-])c1)c1ccc(S(=O)(=O)N2CCCCC2)s1	8	-2	-18	2	-1	9
O=S(=O)(Nc1ccccc1F)c1cccc(NC(=S)NCCN2CCOCC2)c1	-7	-1	-4	5	92*	3
CCCNC(=O)N1C[C@H](O)COC[C@H]2O[C@H](CC(=O)N3CCOCC3)CC[C@@H]21	.	-2	.	.	.	.
N=C1/C(=C/c2ccc(-c3cccc(C(=O)O)c3)o2)C(=O)N=C2SC=C(c3ccccc3)N12	68*	-3	100*	89*	64*	46*
O=C(O)c1ccccc1N=Nc1c(O)[nH]c2ccc([N+](=O)[O-])cc12	81*	.	17	21	46*	111*
O=C1OCC2=C1C(c1ccc3c(c1)OCO3)c1cc3c(cc1O2)OCO3 (stereo unspecified)	-10	9.8*	5	0	4	0
Cc1cccc(-c2ccc([C@H]3[C@H](CO)N4C(=O)CN(C(=O)c5cccnc5)C[C@@H]34)cc2)c1	.	-2	.	.	.	.
CN(C)CCNC(=O)c1cccc2nc3cccc(F)c3nc12	-5	9.2*	55*	0	0	-56
C[C@@H]1CN([C@H](C)CO)C(=O)c2cc(NS(=O)(=O)c3cccs3)ccc2O[C@@H]1CN(C)C(=O)Nc1ccc(C(F)(F)F)cc1	.	-1	.	.	.	.
CCN1/C(=C\C=C(C(C)=O)C(C)=O)Sc2ccccc21	-7	-5	11	14	1	-54
CC(=O)Nc1ccc(S(=O)(=O)N2c3ccccc3C(C)=CC2(C)C)cc1	-11	9.5*	9	-1	-1	3
Cc1ccc([C@@H]2CC=C(C(=O)O)[C@H](c3ccc(C(C)(C)C)cc3)N2S(=O)(=O)c2ccc(C)cc2)cc1	-17	-3	27	3	-2	14
Cn1c(N)c(C(=O)COC(=O)COc2ccc(Br)cc2)c(=O)n(C)c1=O	-13	-6	1	-1	-2	40*
O=C(COc1ccccc1[N+](=O)[O-])Nc1ccc2oc(=O)ccc2c1	1	0	18	13	6	22
CNC(=O)C[C@@H]1CC[C@H]2[C@@H](COC[C@H](O)CN2Cc2ccc(Cl)c(Cl)c2)O1	.	0	.	.	.	.
CCN(C(=O)CSc1nnc(C)n1-c1ccc(C)cc1)c1c(N)n(Cc2ccccc2)c(=O)[nH]c1=O	-5	20*	4	-1	3	8
O=C(Nc1cccc(N2C(=O)C3CCCCC3C2=O)c1)c1ccccc1 (stereo unspecified)	-5	0	3	0	-3	6
CN(C)C(=O)c1ccc(-c2ccc3c(c2)[C@@H]2[C@@H](CCN2C(=O)C2CCCCC2)[C@H](CO)N3C)cc1	.	-1	.	.	.	.
CCN[C@H]1C[C@H](C)S(=O)(=O)c2sc(S(N)(=O)=O)cc21	-4	2	-2	-3	-3	0
SMILES	Scp-1 inhibitor	F508del corr	DNMT1 block	LMPTP inh	STEP block	SUMO1 PPI mod
O=[N+]([O-])c1cccc2c(S(=O)(=O)N3CCOCC3)cccc12	32	3	14	21	59*	-25
COc1ccc(-c2sc3cc4c(cc3c2C#CC2(O)CCCCC2)OCO4)cc1	0	-1	-21	3	-2	1
CC(=O)NS(=O)(=O)c1ccc(NC(=O)CSc2ccc(Cl)cc2)cc1	0	9.6*	.	.	.	.
Cc1c(C(=O)N2CCN(c3ccccc3)CC2)sc2nc3n(c(=O)c12)CCC3	-5	-3	0	-1	0	1
COC(=O)c1sc2nc(-c3ccco3)ccc2c1N	-4	.	-2	4	16	11
CCOC(=O)CNS(=O)(=O)c1cc(-c2nn(C)c(=O)c3ccccc23)ccc1C	62*	.	21	6	16	0
COc1ccc(NC(=O)c2ccc(CNc3c(N4CCCC4)c(=O)c3=O)cc2)cc1Cl	-4	2	1	4	0	58*
CCCCCCCN1C(Nc2ccccc2)=NC[C@@H]1Cc1ccccc1	3	2	58*	3	2	-5
C[C@H]1CN([C@@H](C)CO)S(=O)(=O)c2ccc(C3=CCCC3)cc2O[C@@H]1CN(C)C(=O)C1CC1	.	-1	.	.	.	.
CCCCNC(=O)CSc1nc2ccc(C)cc2[nH]1	-8	17*	-3	0	-4	-2
O=C1CC(N2CCC(c3nc4ccccc4o3)CC2)C(=O)N1Cc1cccs1 (stereo unspecified)	-4	.	-3	3	-2	57*
CO[C@H]1CN(C)C(=O)c2cc(NC(=O)C3CC3)ccc2OC[C@@H](C)N(C(=O)c2ccncc2)C[C@H]1C	.	0	.	.	.	.
O=[N+]([O-])c1c(Nc2ccc(O)cc2)cc(Cl)c2nonc12	-13	-12	27	0	49*	-23
Cc1cc(N=NC(=O)c2ccccc2)ccc1O	-3	0	58*	-1	-4	3
C/C=C/c1cnc2c(c1)C(=O)N([C@H](C)CO)C[C@H](C)[C@H](CN(C)C(=O)c1ccc3c(c1)OCO3)O2	.	-2	.	.	.	.
COC1=C(Nc2ccccc2OC)C(=O)c2ccccc2C1=O	-9	2	-5	3	-2	-31
CN(C)c1ccc(C=c2c3ccccc3n3c2c2c([n+]3C)CCCC2)cc1	7	2	25	53*	5	-87
CC(C)CCN(N=O)[C@@H](Cc1ccccc1)CN(N=O)[C@@H](Cc1ccccc1)CN(C)N=O	-3	-3	2	2	0	4
Cc1ccc(NC(=O)CSc2nc(N)cc(=O)[nH]2)cc1S(=O)(=O)N1CCOCC1	-2	0	8	-1	-2	2
CCOc1ccc(NC(=O)c2ccccc2NC(=O)CN(C)CC(=O)Nc2ccc(C)cc2)cc1	6	.	-2	2	2	-1
